# This is a sample that favours compounds with a hit; in the whole collection about 3.5% have one here.
# PglD inh: PglD (C. jejuni) enzyme inhibition. purified PglD enzyme, DTNB colorimetric CoA detection. inhibition, % at 12.5 µM. hit rate 0.098% among 360,000. AID 602405; in the data active means inhibition above about 16%, passing the limit was not always enough; inconclusive means no clear call, values can overlap the other calls
# PGC1a acetyl inh: lowers PGC1a acetylation signal in U2OS cells; AlphaScreen anti-acetyl-lysine; with virally co-expressed GCN5 acetyltransferase; inhibition, % at 15.6 µM; hit rate 0.17% among 350,000;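 active means every replicate shows inhibition of at least 40%; inconclusive means mean inhibition at least 40% but some replicate below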;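 further: 0% = neutral control wells and 100% = positive control wells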
# Env fusion inh: blocks HIV Env-driven cell-cell fusion; HeLa-JRFL Env/CEM21 cell fusion, luciferase; inhibition, % at 12.3 µM; hit rate 1.1% among 360,000; AID 651610;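 active means mean replicate inhibition score of at least 50 and every replicate individually at or above 50; inconclusive means only one of the two criteria met; inactive means mean below 50 and not all replicates reaching 50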;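 further: 0% = plate neutral controls and 100% = maraviroc near 300 nM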
# FN deposition inh: fibronectin deposition inhibition; AH1F fibroblasts, Alexa488-fibronectin deposition fluorescence, overnight; hit rate 0.086% among 350,000; inhibition, % at 12.6 µM;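 active means mean inhibition across replicates of 30% or more, regardless of how many single replicates reach that level; inconclusive means mean under 30% yet at least half of replicates reach 30%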;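 further: positive control wells lacked labelled fibronectin entirely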
#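 test system = AH1F fibroblasts assembling fluorescent fibronectin matrix | quantity = 10000 AH1F cells per well | buffer or medium = DMEM plus 2% serum, read in PBS | doses = single dose, pinned | incubation = 1 h cell attachment, overnight exposure to compound and label | detection = fluorescence at 485 nm excitation, 525 nm emission | read-out basis = inhibition from reduced deposited-fibronectin fluorescence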
# DENV2 CPE rescue: DENV2-induced cell death inhibition. DENV2-infected cells, cytopathic effect rescue, plate reader. CPE inhibition, % at 9.99 µM. hit rate 1.7% among 350,000. AID 651640; in the data active means CPE inhibition above about 20%, passing the limit was not always enough; inconclusive means no clear call, values can overlap the other calls; tested in BHK-21 cells;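 further: 0% = median of neutral control wells and 100% = median of positive control wells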
# Ecoli rRNA inh: inhibits bacterial ribosomal RNA function over humanized ribosomes | E. coli WT GFP vs humanized-ribosome RFP mutants, fluorescence, 24 h; stronger effect = lower value; DMSO median 0, no signal -100 | GFP signal change (wild-type ribosome), % (test concentration not listed) | hit rate 1.6% among 350,000 | AID 720706;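 active means significant combined selectivity score with lowered wild-type GFP, culture density cut under 30%, mutant RFP and density less affected; inactive means any of these conditions unmet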
# Numbers without * were called inactive; ? = inconclusive; / = no result shown; ! = not confirmed by another sample; [ ] = another dose, or the depositor's remark.
SMILES,PglD inh,PGC1a acetyl inh,Env fusion inh,FN deposition inh,DENV2 CPE rescue,Ecoli rRNA inh
O=C(C1CCN(c2nnc(-n3cccc3)s2)CC1)N1CCCCC1,-3,-8,-16,-1,-4,-1
Cc1ccc(C(=O)c2cnc3ccccc3c2-c2ccccc2)cc1,-2,4,83*,/,/,/
C[C@@H]1CN([C@H](C)CO)C(=O)c2cc(C3=CCCC3)cnc2O[C@@H]1CN(C)C(=O)Cc1ccncc1,-2,13,-17[16.7 µM],10,8,5
CCc1nnc(NC(=O)c2ccc(S(=O)(=O)N3CCCCC3)cc2)s1,-3,/,-20,-1,1,4
COc1ccc2c3c([nH]c2c1)[C@H](CO)NCC31CCN(Cc2ccccc2)CC1,/,3,/,/,7,1
O=C(C1CCCC1)N1CC2(C1)[C@@H](c1ccccc1)[C@H](CO)N2C(=O)NC1CCCC1,/,/,/,0,5,0
Clc1ccc(/C=C\c2nccc3c2[nH]c2ccccc23)cc1,/,/,-21,/,-3,-25*
COc1ccc(S(=O)(=O)N[C@H]2C=C[C@H](CC(=O)N3CCC(Cc4ccccc4)CC3)O[C@H]2CO)cc1,-2,-1,15[16.7 µM],6,-4,-4
O=C(NC(=O)c1cccc(F)c1)OC[C@@H]1CCCN2CCCC[C@H]12,/,7,-12,-2,6,7
CCOC(=O)C1CCCN(C2CC(=O)N(c3ccc(N4C(=O)CC(N5CCCC(C(=O)OCC)C5)C4=O)cc3)C2=O)C1 (stereo not drawn),-16,16,12,7,/,/
CC(C)(C)OC(=O)N1CCc2onc(-c3ccc(Br)cc3)c2C1=O,/,-22,72*,5,-3,16
C=CCOC(=O)C(=O)/C=C/c1ccc2c(c1)Cc1ccccc1-2,0,0,-4,5,37*!,-5
Cc1noc(C)c1S(=O)(=O)N(C)C[C@@H]1OCCCC[C@H](C)Oc2ccc(NC(=O)Nc3ccc(C(F)(F)F)cc3)cc2C(=O)N([C@H](C)CO)C[C@H]1C,-2,-5,70*[16.7 µM],/,-2,-6
CC(C)NC(=O)N(C)C[C@@H]1Oc2ncc(C#Cc3ccc(F)cc3)cc2C(=O)N([C@H](C)CO)C[C@H]1C,-1,0,-1[16.7 µM],10,-9,-4
O=C(C[C@@H]1CC[C@@H](NC(=O)C2CCC2)[C@H](CO)O1)NC1CCC1,-3,-1,-27[16.7 µM],/,-1,0
COc1ccc(C)cc1NC(=O)c1ccc(CN2CCc3ccccc3C2)cc1,3,14,4,-7,-2,-24*
C[C@H](CO)N1C[C@H](C)[C@@H](CN(C)C(=O)Nc2ccc(C(F)(F)F)cc2)OCCCC[C@H](C)Oc2ccc(NS(=O)(=O)c3ccccc3)cc2C1=O,3,9,19[16.7 µM],4,41*,2
Cc1ccc(S(=O)(=O)Nc2cccc3c2O[C@H](CN(C)Cc2ccc(Cl)c(Cl)c2)[C@H](C)CN([C@H](C)CO)C3=O)cc1,/,-20,85*[16.7 µM],/,/,2
CC=Cc1ccc2n(c1=O)C[C@@H]1[C@@H](CO)[C@H](C(=O)NCCC)N(Cc3cccc(F)c3)[C@H]21 (mixture of isomers),-5,-17,/,/,5,6
CN(CCC1CCCCO1)C(=O)CCc1nnc(CCc2ccccc2)o1 (stereo not drawn),-4,0,/,2,61*,2
COCCCNC(=S)N1CCN(c2nc3ccccc3s2)CC1,/,/,?,-7,-1,-30*
CCCOc1ccc(CC(=O)NNC(=S)Nc2ccccc2)cc1Br,-4,-5,/,/,/,/
COc1ccccc1NC(=O)N1C[C@@H]2[C@H](c3ccccc31)[C@@H](CO)N2C(C)=O,2,-7,/,/,44*,6
Cc1ccc(S(=O)(=O)N[C@@H]2CC[C@H](CC(=O)O)O[C@@H]2CO)cc1,0,8,-13[16.7 µM],/,11,0
